The record followed here is ChEMBL document CHEMBL1138558, “Synthesis of some new 1,2,4-triazoles, their Mannich and Schiff bases and evaluation of their antimicrobial activities” (2009).

Holding throughout (format): functional
One experiment concerns Bacillus cereus. Description: Antimicrobial activity against Bacillus cereus 702 Roma at 10 mg/mL after 18 hrs by agar-well diffusion method. As to conditions: for zone of inhibition at 10000 µg/mL: read-out: IZ. A digest of the protocol: (§1)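 Agar-well diffusion: each bacterium suspended in Mueller Hinton broth at about 10⁶ cfu/mL, flood-inoculated onto Mueller Hinton agar and dried. 5-mm wells were cut with a sterile cork-borer and filled with the test solution. Plates were incubated 18 h at 35 °C. The read-out was the diameter of the inhibition zone.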
A general note: In agar diffusion tests the substance spreads into inoculated agar from a disc or well.

Another experiment has as its system Pseudomonas aeruginosa. The experiment is described as follows: Antimicrobial activity against Pseudomonas aeruginosa ATCC 27853 at 10 mg/mL after 18 hrs by agar-well diffusion method. As to conditions: for zone of inhibition at 10000 µg/mL: ATCC 27853, 18 h, read-out: IZ. A digest of the protocol: as §1
The next experiment deals with Candida tropicalis. Description: Antimicrobial activity against Candida tropicalis ATCC 13803 at 10 mg/mL after 18 hrs by agar-well diffusion method. The following applies: for zone of inhibition at 10000 µg/mL: ATCC 13803, 18 h, read-out: IZ. A digest of the protocol:
(§2)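 Candida cultures were suspended in Mueller Hinton broth at about 10⁶ cfu/mL, flood-inoculated onto Sabouraud dextrose agar and dried. Test solution was loaded into 5-mm wells bored in the agar. Plates were incubated 18 h at 35 °C, and activity was scored as the inhibition zone around each well.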

The test system of a further experiment is Candida albicans. The experiment is described as follows: Antimicrobial activity against Candida albicans ATCC 60193 at 10 mg/mL after 18 hrs by agar-well diffusion method. The following applies: for zone of inhibition at 10000 µg/mL: ATCC 60193, 18 h, read-out: IZ. The gist of the method: as §2
In a further experiment the test system is Staphylococcus aureus. The experiment is described as follows: Antimicrobial activity against Staphylococcus aureus ATCC 25923 at 10 mg/mL after 18 hrs by agar-well diffusion method. As to conditions: for zone of inhibition at 10000 µg/mL: ATCC 25923, 18 h, read-out: IZ. The gist of the method:
as §1

Another experiment relates to Escherichia coli. The experiment is described as follows: Antimicrobial activity against Escherichia coli ATCC 25922 at 10 mg/mL after 18 hrs by agar-well diffusion method. As to conditions: for zone of inhibition at 10000 µg/mL: ATCC 25922, 18 h, read-out: IZ. A digest of the protocol:
as §1

A further experiment has as its system Enterococcus faecalis. The experiment is described as follows: Antimicrobial activity against Enterococcus faecalis ATCC 29212 at 10 mg/mL after 18 hrs by agar-well diffusion method. As to conditions: for zone of inhibition at 10000 µg/mL: ATCC 29212, 18 h, read-out: IZ. The gist of the method: as §1
In experiment [1] the test system is Yersinia pseudotuberculosis. The experiment is described as follows: Antimicrobial activity against Yersinia pseudotuberculosis ATCC 911 at 10 mg/mL after 18 hrs by agar-well diffusion method. As to conditions: for zone of inhibition at 10000 µg/mL: ATCC 911, 18 h, read-out: IZ. A digest of the protocol:
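Bacteria suspended in Mueller Hinton broth at about 10⁶ cfu/mL, flood-inoculated onto Mueller Hinton agar and dried. Test substance placed into 5-mm wells bored with a sterile cork-borer. Incubation 18 h at 35 °C, then the inhibition zone around each well measured.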

Molecules are shown by their SMILES. Calls of active or inactive are those of the source. The rule behind the calls is not given here.

On to `Cc1ccc(-n2c(S)nnc2CSc2nnc(-c3ccncc3)n2-c2ccccc2)cc1`, for which the figures for the zone of inhibition at 10000 µg/mL in the experiment with Bacillus cereus and in the experiment on Enterococcus faecalis were 6 mm and 15 mm, respectively. For the same molecule, the “inhibition zone (IZ)” value (in the experiment on Pseudomonas aeruginosa; in the experiment with Candida tropicalis; with Candida albicans; in the experiment on Staphylococcus aureus; in the experiment on Escherichia coli; in experiment [1]) was “inactive” each time.
Turning to `Sc1nnc(CSc2nnc(-c3ccncc3)n2-c2ccccc2)o1`, the zone of inhibition at 10000 µg/mL is 6 mm in the experiment with Bacillus cereus, 6 mm in the experiment with Candida tropicalis, 6 mm in the experiment on Candida albicans and 8 mm with Staphylococcus aureus. Further, the “inhibition zone (IZ)” value (in the experiment with Pseudomonas aeruginosa; in the experiment on Escherichia coli; in the experiment with Enterococcus faecalis; in experiment [1]) was “inactive” in each case.
Turning to `O=C(CSc1nnc(-c2ccncc2)n1-c1ccccc1)N/N=C/c1ccc(F)cc1`, the zone of inhibition at 10000 µg/mL came to 23 mm in the experiment with Bacillus cereus; 38 mm in the experiment on Pseudomonas aeruginosa; 30 mm in the experiment with Staphylococcus aureus; 30 mm in the experiment on Escherichia coli; 30 mm in the experiment with Enterococcus faecalis; 25 mm in experiment [1]. For the same molecule, the “inhibition zone (IZ)” value in the experiment with Candida tropicalis and with Candida albicans was “inactive” in each case.
With `O=C(CSc1nnc(-c2ccncc2)n1-c1ccccc1)N/N=C/c1ccccc1O`, the zone of inhibition at 10000 µg/mL was 25 mm in the experiment with Bacillus cereus; 30 mm in the experiment on Pseudomonas aeruginosa; 25 mm with Staphylococcus aureus; 30 mm in the experiment with Escherichia coli; 30 mm in the experiment on Enterococcus faecalis; 30 mm in experiment [1]. Moreover, the “inhibition zone (IZ)” value with Candida tropicalis and in the experiment with Candida albicans was “inactive” throughout.
With `O=C(CSc1nnc(-c2ccncc2)n1-c1ccccc1)N/N=C/c1cccnc1`, the “inhibition zone (IZ)” value in the experiment on Bacillus cereus, with Pseudomonas aeruginosa, in the experiment with Candida tropicalis, in the experiment on Candida albicans, in the experiment with Staphylococcus aureus and in the experiment on Enterococcus faecalis was “inactive” each time. Moreover, the zone of inhibition at 10000 µg/mL in the experiment on Escherichia coli amounted to 8 mm; in experiment [1], 7 mm.
`NNC(=O)CSc1nnc(-c2ccncc2)n1-c1ccccc1`: the “inhibition zone (IZ)” value in the experiment with Bacillus cereus, with Pseudomonas aeruginosa, in the experiment on Candida tropicalis, with Candida albicans, in the experiment on Staphylococcus aureus and with Escherichia coli was “inactive” each time. Besides, the “inhibition zone (IZ)” value (in the experiment with Enterococcus faecalis; in experiment [1]) was “inactive” each time.
Take `S=c1oc(CSc2nnc(-c3ccncc3)n2-c2ccccc2)nn1CNCCN1CCOCC1`: the “inhibition zone (IZ)” value in the experiment on Bacillus cereus, with Pseudomonas aeruginosa, with Candida tropicalis, with Candida albicans, in the experiment on Staphylococcus aureus and in the experiment on Enterococcus faecalis was “inactive” each time. Also, the “inhibition zone (IZ)” value in experiment [1] was “inactive”. The zone of inhibition at 10000 µg/mL with Escherichia coli turned out to be 6 mm.
Take `CC(C)CSc1nnc(-c2ccncc2)n1-c1ccccc1`: the zone of inhibition at 10000 µg/mL in the experiment with Bacillus cereus came to 30 mm; with Pseudomonas aeruginosa it was 30 mm; in the experiment on Candida tropicalis, 8 mm; with Candida albicans, 8 mm; in the experiment with Staphylococcus aureus, 25 mm; in the experiment with Escherichia coli, 25 mm. For the same molecule, the zone of inhibition at 10000 µg/mL (in the experiment on Enterococcus faecalis; in experiment [1]) was 30 mm in each case.
On to `Cc1ccc(N(C)c2nnc(CSc3nnc(-c4ccncc4)n3-c3ccccc3)s2)cc1`, for which the zone of inhibition at 10000 µg/mL in the experiment with Bacillus cereus was 17 mm; in the experiment with Pseudomonas aeruginosa, 15 mm; in the experiment with Staphylococcus aureus, 22 mm; in the experiment with Escherichia coli it was 28 mm; in the experiment with Enterococcus faecalis it was 7 mm; in experiment [1], 16 mm. In addition, the “inhibition zone (IZ)” value in the experiment with Candida tropicalis and with Candida albicans was “inactive” in each case.
For `O=C(CSc1nnc(-c2ccncc2)n1-c1ccccc1)N/N=C/c1ccc(O)c(O)c1`, the “inhibition zone (IZ)” value in the experiment with Bacillus cereus, in the experiment on Pseudomonas aeruginosa, in the experiment on Candida tropicalis, in the experiment with Candida albicans, with Staphylococcus aureus and with Escherichia coli was “inactive” each time. For the same molecule, the “inhibition zone (IZ)” value (with Enterococcus faecalis; in experiment [1]) was “inactive” throughout.
In the case of `O=C(CSc1nnc(-c2ccncc2)n1-c1ccccc1)N/N=C/c1ccccn1`, the zone of inhibition at 10000 µg/mL in the experiment on Bacillus cereus worked out at 20 mm; in the experiment with Pseudomonas aeruginosa, 40 mm; in the experiment on Staphylococcus aureus, 24 mm; in the experiment with Escherichia coli, 42 mm; in the experiment with Enterococcus faecalis it was 20 mm; in experiment [1], 30 mm. In addition, the “inhibition zone (IZ)” value with Candida tropicalis and in the experiment with Candida albicans was “inactive” throughout.
Regarding `Cc1ccc(-n2c(CSc3nnc(-c4ccncc4)n3-c3ccccc3)nn(CN3CCN(C)CC3)c2=S)cc1`, the “inhibition zone (IZ)” value in the experiment with Bacillus cereus, in the experiment on Pseudomonas aeruginosa, in the experiment on Candida tropicalis, in the experiment with Candida albicans, with Staphylococcus aureus and in the experiment with Escherichia coli was “inactive” in each case. Moreover, the “inhibition zone (IZ)” value (in the experiment on Enterococcus faecalis; in experiment [1]) was “inactive” in each case.
For the molecule `CCOC(=O)CSc1nnc(-c2ccncc2)n1-c1ccccc1`, the “inhibition zone (IZ)” value (in the experiment on Bacillus cereus; in the experiment with Pseudomonas aeruginosa; with Staphylococcus aureus; in the experiment with Escherichia coli; in the experiment on Enterococcus faecalis; in experiment [1]) was “inactive” throughout. Besides, the zone of inhibition at 10000 µg/mL in the experiment with Candida tropicalis and in the experiment on Candida albicans was 13 mm throughout.
`COc1ccc(/C=N/NC(=O)CSc2nnc(-c3ccncc3)n2-c2ccccc2)cc1`: the zone of inhibition at 10000 µg/mL in the experiment with Bacillus cereus is 25 mm; with Pseudomonas aeruginosa it was 30 mm; in the experiment on Staphylococcus aureus it was 28 mm; in the experiment with Escherichia coli, 24 mm; with Enterococcus faecalis, 28 mm; in experiment [1], 30 mm. The “inhibition zone (IZ)” value in the experiment with Candida tropicalis and in the experiment on Candida albicans was “inactive” each time.
`CSc1nnc(-c2ccncc2)n1-c1ccccc1`: the zone of inhibition at 10000 µg/mL in the experiment with Bacillus cereus came to 30 mm; in the experiment on Pseudomonas aeruginosa it was 30 mm; in the experiment on Candida tropicalis, 9 mm; in the experiment on Candida albicans, 9 mm; with Staphylococcus aureus, 25 mm; with Escherichia coli, 30 mm. For the same molecule, the zone of inhibition at 10000 µg/mL (with Enterococcus faecalis; in experiment [1]) was 30 mm each time.
`S=c1n(CNCCN2CCOCC2)nc(-c2ccncc2)n1-c1ccccc1`: the zone of inhibition at 10000 µg/mL was determined as 15 mm in the experiment on Bacillus cereus; 14 mm in the experiment with Pseudomonas aeruginosa; 21 mm with Staphylococcus aureus; 20 mm in the experiment with Escherichia coli; 16 mm with Enterococcus faecalis; 22 mm in experiment [1]. The “inhibition zone (IZ)” value with Candida tropicalis and with Candida albicans was “inactive” in each case.
Take `O=C(CSc1nnc(-c2ccncc2)n1-c1ccccc1)N/N=C/c1c(Cl)cccc1Cl`: the “inhibition zone (IZ)” value in the experiment with Bacillus cereus, with Pseudomonas aeruginosa, in the experiment with Candida tropicalis, in the experiment with Candida albicans, in the experiment with Staphylococcus aureus and in the experiment with Escherichia coli was “inactive” throughout. The “inhibition zone (IZ)” value (in the experiment with Enterococcus faecalis; in experiment [1]) was “inactive” each time.
Consider `CN1CCN(Cn2nc(-c3ccncc3)n(-c3ccccc3)c2=S)CC1`, for which the zone of inhibition at 10000 µg/mL amounted to 23 mm with Bacillus cereus; 30 mm with Pseudomonas aeruginosa; 24 mm in the experiment on Staphylococcus aureus; 24 mm in the experiment on Escherichia coli; 28 mm in the experiment on Enterococcus faecalis; 24 mm in experiment [1]. For the same molecule, the “inhibition zone (IZ)” value in the experiment on Candida tropicalis and in the experiment on Candida albicans was “inactive” throughout.
